Laboratory results as given in ChEMBL document CHEMBL5247599, “New β-arylchalcogeno amines with procognitive properties targeting Carbonic Anhydrases and Monoamine Oxidases” (Eur J Med Chem, 2022).
The source made the active and inactive calls. The rule behind the calls is not given here.

Legend:
[1] = biological target: Carbonic anhydrase 9 (Homo sapiens) (UniProt Q16790); test: Binding affinity to human CA9 by phenol red dye based stopped flow CO2 hydration assay; settings: filed as activator
In short: (§1)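 Purified recombinant human CA isoforms. CA-catalysed CO2 hydration was followed by stopped-flow with phenol red at 557 nm, taking initial rates over 10–100 s from at least six traces of the first 5–10% of reaction. Uncatalysed rates were subtracted. Activator stocks were 0.1 mM in deionised water, diluted down to 0.1 nM in assay buffer. K_A came from non-linear least-squares Michaelis–Menten fitting.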

[2] = biological target: Carbonic anhydrase 12 (Homo sapiens) (UniProt O43570); test: Binding affinity to human CA12 by phenol red dye based stopped flow CO2 hydration assay; settings: filed as activator; in short: as §1
[3] = biological target: T1, Amine oxidase [flavin-containing] B (Homo sapiens, UniProt P27338)
T1 sequence (P27338 whole entry): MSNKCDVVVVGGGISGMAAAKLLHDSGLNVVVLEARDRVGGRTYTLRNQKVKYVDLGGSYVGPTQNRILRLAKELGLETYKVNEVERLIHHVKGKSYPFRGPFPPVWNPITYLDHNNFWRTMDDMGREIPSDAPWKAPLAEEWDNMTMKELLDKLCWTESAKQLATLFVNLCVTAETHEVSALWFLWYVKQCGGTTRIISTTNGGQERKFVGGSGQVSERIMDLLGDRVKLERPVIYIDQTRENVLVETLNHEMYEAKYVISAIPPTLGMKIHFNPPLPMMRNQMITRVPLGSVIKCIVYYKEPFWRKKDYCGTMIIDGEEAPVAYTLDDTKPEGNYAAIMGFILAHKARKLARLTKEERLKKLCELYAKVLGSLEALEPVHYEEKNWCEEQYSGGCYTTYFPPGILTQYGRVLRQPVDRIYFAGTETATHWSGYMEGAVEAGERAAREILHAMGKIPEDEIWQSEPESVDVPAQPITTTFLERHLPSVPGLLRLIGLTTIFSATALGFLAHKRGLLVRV

Mus musculus [4] = test: Pro-cognitive activity in C57Bl6 mouse assessed as attenuation of long-term memory deficit by measuring increase in exploration time for novel object at 25 nmol/uL, icv measured after 24 hrs by novel object recognition test; format: functional, organism-based
In short: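 Novel object recognition in adult male C57Bl6 mice. Habituation was 10 min in an empty arena. Twenty-four hours later, mice explored two identical objects for 5 min, then received an immediate 5 µL lateral-ventricle infusion at 1 µL/min. A 5-min retention test with one familiar and one novel object followed 24 h later. Scores were % exploration time and DI = (tN−tF)/(tN+tF).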

Mus musculus [5] = test: Pro-cognitive activity in C57Bl6 mouse assessed as attenuation of long-term memory deficit by measuring increase in exploration time for novel juvenile by measuring discrimination index at 50 nmol/uL, icv measured after 48 hrs by novel object recognition test; format: functional
In short: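 Social recognition in adult male C57Bl6 mice with intracerebroventricular cannulae. Habituation was 10 min with two empty cups. Twenty-four hours later, a novel 3–4-week-old juvenile was placed under one cup for 10 min of exploration, followed immediately by a 5 µL infusion at 1 µL/min. Retention 48 h later offered familiar versus novel juvenile, scoring snout-to-cup contact. DI = (tN−tF)/(tN+tF).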

Sequence of Carbonic anhydrase 12 (Homo sapiens) (O43570 whole entry): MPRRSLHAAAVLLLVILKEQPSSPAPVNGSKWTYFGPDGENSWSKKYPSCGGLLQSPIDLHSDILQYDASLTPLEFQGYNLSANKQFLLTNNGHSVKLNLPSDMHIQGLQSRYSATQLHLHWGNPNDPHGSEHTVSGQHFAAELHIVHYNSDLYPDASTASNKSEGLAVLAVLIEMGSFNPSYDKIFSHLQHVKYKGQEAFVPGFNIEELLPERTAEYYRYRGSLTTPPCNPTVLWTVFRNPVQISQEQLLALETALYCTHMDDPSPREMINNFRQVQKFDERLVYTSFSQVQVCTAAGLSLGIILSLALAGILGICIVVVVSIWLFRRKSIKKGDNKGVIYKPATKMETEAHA

SMILES: CC(N)CSc1ccccc1 (stereo not given)
- Ka [1]: 74.8 µM
- Ka [2]: 43.3 µM
- IC50 [3]: 57.3 µM
- Activity (Mus musculus [4]): inactive
- Activity_index (Mus musculus [5]): 0.138
